Experimental findings from ChEMBL document CHEMBL1765066, “Role of metalation in the topoisomerase IIα inhibition and antiproliferation activity of a series of α-heterocyclic-N4-substituted thiosemicarbazones and their Cu(II) complexes” (J Med Chem, 2011) are described below.

Experiment [1] concerns the target T1, DNA topoisomerase 2-alpha (Homo sapiens, UniProt P11388). Kind of experiment: Inhibition of human topoisomerase 2 alpha-mediated relaxation of supercoiled pHOT DNA after 30 mins by agarose gel electrophoresis.
Experiment [2] addresses T1, DNA topoisomerase 2-alpha. Briefly: Inhibition of human topoisomerase 2 alpha-mediated relaxation of supercoiled pHOT DNA at 100 uM after 30 mins by agarose gel electrophoresis. A digest of the protocol: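 Single-concentration gel run at 100 μM drug, added from DMSO stock. Commercial human topo IIα (~2 units) with supercoiled pHOT DNA in reaction buffer (20 μL final), 37 °C for 30 min. The reaction was stopped with SDS plus proteinase K (37 °C, 15 min) and electrophoresed on 1% agarose (5 h, 5 V/cm). Gels were ethidium bromide pre- or post-stained and scored for supercoiled, relaxed and linear DNA.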

Experiment [3] concerns SK-BR-3. Briefly: Growth inhibition against human SK-BR-3 cells after 24 hrs by MTT assay. In kind it is functional. Particulars: SK-BR-3, 24 h. A digest of the protocol:
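SK-BR-3 cells in DMEM:F-12 (1:1) with 10% fetal calf serum, L-glutamine, nonessential amino acids and penicillin/streptomycin were seeded at 20 000 cells/well overnight. Drug was added in fresh medium (500 μM to 10 nM) for 24 h at 37 °C/5% CO2. MTT was added for 3 h, detergent solubilization ran overnight at room temperature, then absorbance was read. Values were normalized to untreated wells; GI50 from a sigmoidal fit; triplicate.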

pIC50: −log10 of the molar value. Active and inactive are the calls of the source. The rule behind the calls is not given here.

T1 sequence (P11388 whole entry): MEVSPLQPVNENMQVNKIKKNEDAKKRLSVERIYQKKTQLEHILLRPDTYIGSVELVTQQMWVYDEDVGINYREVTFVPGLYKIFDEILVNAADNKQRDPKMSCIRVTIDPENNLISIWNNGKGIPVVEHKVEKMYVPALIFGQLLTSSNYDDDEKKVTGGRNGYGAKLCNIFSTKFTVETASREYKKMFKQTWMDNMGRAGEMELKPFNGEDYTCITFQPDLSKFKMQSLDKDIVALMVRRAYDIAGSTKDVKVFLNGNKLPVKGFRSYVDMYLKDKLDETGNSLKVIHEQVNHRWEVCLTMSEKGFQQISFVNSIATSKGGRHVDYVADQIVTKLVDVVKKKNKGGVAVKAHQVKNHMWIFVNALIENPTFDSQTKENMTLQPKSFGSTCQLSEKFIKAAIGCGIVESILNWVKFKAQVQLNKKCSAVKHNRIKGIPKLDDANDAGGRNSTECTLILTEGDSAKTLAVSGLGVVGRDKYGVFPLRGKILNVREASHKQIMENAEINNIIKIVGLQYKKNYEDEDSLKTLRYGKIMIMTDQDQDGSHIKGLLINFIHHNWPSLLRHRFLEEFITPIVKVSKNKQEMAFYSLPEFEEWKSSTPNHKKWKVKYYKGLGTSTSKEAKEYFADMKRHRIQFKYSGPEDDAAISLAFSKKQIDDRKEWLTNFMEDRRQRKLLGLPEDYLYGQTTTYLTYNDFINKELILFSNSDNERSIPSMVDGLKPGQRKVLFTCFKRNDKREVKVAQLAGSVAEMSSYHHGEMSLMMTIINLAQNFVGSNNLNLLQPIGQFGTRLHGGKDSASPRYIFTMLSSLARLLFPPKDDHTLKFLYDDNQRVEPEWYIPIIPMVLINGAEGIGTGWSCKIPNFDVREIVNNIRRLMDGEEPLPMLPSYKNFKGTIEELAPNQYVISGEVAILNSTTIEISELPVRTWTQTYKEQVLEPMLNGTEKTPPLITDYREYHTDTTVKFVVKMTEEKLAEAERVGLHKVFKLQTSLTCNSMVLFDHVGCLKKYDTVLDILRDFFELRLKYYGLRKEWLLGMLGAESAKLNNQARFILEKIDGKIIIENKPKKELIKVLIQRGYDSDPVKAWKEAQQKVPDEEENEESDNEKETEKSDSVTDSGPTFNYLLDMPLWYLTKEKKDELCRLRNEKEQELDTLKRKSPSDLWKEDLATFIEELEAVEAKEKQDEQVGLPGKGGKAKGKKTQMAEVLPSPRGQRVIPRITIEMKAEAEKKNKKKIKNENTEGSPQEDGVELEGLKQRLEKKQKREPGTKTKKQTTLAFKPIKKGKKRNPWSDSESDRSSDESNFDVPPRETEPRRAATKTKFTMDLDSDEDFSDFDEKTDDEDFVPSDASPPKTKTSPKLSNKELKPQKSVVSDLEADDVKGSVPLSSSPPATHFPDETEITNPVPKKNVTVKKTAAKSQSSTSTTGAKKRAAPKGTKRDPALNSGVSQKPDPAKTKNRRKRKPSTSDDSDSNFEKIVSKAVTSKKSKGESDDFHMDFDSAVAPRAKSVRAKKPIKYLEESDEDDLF

The term pIC50 denotes the IC50 on a negative log10 scale, so that one unit is a factor of ten. Higher therefore signals a low IC50. The term GI50 denotes the concentration at which growth is held to half of that of the control. High values mean lower sensitivity of the cells, low ones greater sensitivity of the cells. `CNC(=S)N/N=C(\C)c1ccccn1`: the pIC50 in experiment [1] is 4.04. Further, the inhibition result in experiment [2] was “Active”. For the same molecule, the GI50 in experiment [3] was 5.5 µM.

For the molecule `C=CCNC(=S)N/N=C(\C)c1ccccn1`, the pIC50 in experiment [1] was below 4.00. Besides, the inhibition result in experiment [2] is “inactive”. The molecule also gave a concentration for 50% growth inhibition (GI50) in experiment [3] of 6.1 µM.

For `S=C(NCc1ccccc1)N/N=C/c1ccccn1`, in experiment [1], the pIC50 is below 4.00. Also, the inhibition result in experiment [2] is “inactive”. The same molecule showed a GI50 in experiment [3] of 4.6 µM.

Take `CCNC(=S)N/N=C(\C)c1ccccn1`: the negative logarithm of the IC50 (pIC50) in experiment [1] is 4.10. In addition, the inhibition result in experiment [2] was “Active”. This molecule had a GI50 in experiment [3] of 5.9 µM.

In experiment [1], `C/N=C(\S)N/N=C(\C)c1cnccn1` gave a pIC50 below 4.00. Besides, the inhibition entry in experiment [2] was “inactive”. The same molecule returned a GI50 in experiment [3] of 7.9 µM.

Molecule `N/C(S)=N/N=C/c1ccccn1` showed a pIC50 in experiment [1] below 4.00. Besides, the inhibition entry in experiment [2] was “inactive”. In experiment [3], this molecule showed a GI50 of 7.4 µM.

Turning to `S=C(N/N=C/c1ccccn1)N1CCCC1`, in experiment [1], the negative logarithm of the IC50 (pIC50) is below 4.00. Further, the inhibition entry in experiment [2] is “inactive”. For the same molecule, in experiment [3], halving of growth (GI50) required 4.3 µM.

`CCNC(=S)N/N=C/c1ccccn1` gave a pIC50 in experiment [1] of 4.03. Further, the inhibition result in experiment [2] is “Active”. The GI50 in experiment [3] was 6.3 µM.

Molecule `CC(C)NC(=S)N/N=C/c1ccccn1` showed a pIC50 in experiment [1] below 4.00. Further, the inhibition entry in experiment [2] was “inactive”. In experiment [3], this molecule gave a GI50 of 7.7 µM.

For `C=CCNC(=S)N/N=C/c1ccccn1`, in experiment [1], the negative-log IC50 (pIC50) is below 4.00. Further, the inhibition entry in experiment [2] is “inactive”. Further, halving of growth in experiment [3] (GI50) required 8.1 µM.

As to `CNC(=S)N/N=C/c1ccccn1`, in experiment [1], the pIC50 was 4.12. Further, in experiment [2], the inhibition entry was “Active”. In experiment [3], this molecule showed a GI50 of 7.1 µM.
